Most compounds without a hit are left out; they make up all but 1.4% or so of the library.
PLC-gamma1 inh: blocks human PLC-gamma1 enzyme activity. P19174. purified PLC-gamma1, fluorogenic substrate, fluorescence. inhibition, % at 12.2 µM. actives 0.84% (n = 370,000). AID 720700; in the data active = inhibition above about 9.5%
PLCb3 inh: PLC-beta3 (human) inhibition, primary screen. Q01970. inhibition, % at 12.2 µM. actives 0.18% (n = 370,000). Purified PLC-beta3, fluorogenic substrate, fluorescence;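 also: 0% = median of compound wells on plate and 100% = full blocker control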
DDE Tn6 FP inh: DD(E)-Tn6 binding inhibition, primary FP screen | P02675 | Fibrin DD(E) TRITC-Tn6 fluorescence polarization displacement | inhibition, % at 8.3 µM | actives 0.21% (n = 370,000) | AID 720509;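 active = inhibition above a per-campaign cutoff: mean of compounds within control limits plus 3 SD, cut at about 15% in these data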;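 also: 0% = median of all compound wells on the plate and 100% = blocking peptide control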
Target sequence (P02675 whole entry, looked up): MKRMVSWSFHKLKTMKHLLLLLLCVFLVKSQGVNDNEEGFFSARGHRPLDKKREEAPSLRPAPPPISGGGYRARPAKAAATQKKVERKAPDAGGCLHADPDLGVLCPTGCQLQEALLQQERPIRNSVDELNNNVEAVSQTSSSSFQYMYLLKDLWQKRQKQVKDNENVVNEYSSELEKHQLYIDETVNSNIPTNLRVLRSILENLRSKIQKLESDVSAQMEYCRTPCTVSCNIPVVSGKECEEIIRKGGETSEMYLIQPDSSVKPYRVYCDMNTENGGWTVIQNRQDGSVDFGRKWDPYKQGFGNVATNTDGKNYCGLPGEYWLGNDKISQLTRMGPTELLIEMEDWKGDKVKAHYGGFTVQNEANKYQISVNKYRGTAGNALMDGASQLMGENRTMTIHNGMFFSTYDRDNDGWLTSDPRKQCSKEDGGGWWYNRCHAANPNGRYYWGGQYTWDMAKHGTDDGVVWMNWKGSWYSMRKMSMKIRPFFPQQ
FID counter: counter-screen for HCV NS3 helicase inhibitors: DNA intercalator displacement; DNA fluorescent intercalator displacement, fluorescence; inhibition, % at 7.9 µM; actives 0.17% (n = 290,000); AID 1845; in the data active = inhibition above about 37%;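 also: 0% = vehicle and 100% = reference compound; higher means more ethidium bromide displaced from hairpin DNA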
DDE Tn7 FP inh: disrupts Tn7 cyclic peptide binding to fibrin D-Dimer-E complex; FP displacement of FITC-Tn7 peptide from fibrin DD(E); 0% = median of compound wells per plate; AID 720508; inhibition, % at 8.3 µM; P02675; actives 0.13% (n = 370,000);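 active = inhibition above the mean of compounds falling within the control limits plus 3 SD of them, cut at about 14% in these data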;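 also: 0% = plate median of compound wells and 100% = 10 µM Aha-Tn7 peptide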
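Test system: human clot-derived fibrin DD(E) complex / Quantity: 2 µM final DD(E) protein / Incubation: 10 min plus 3 h, room temperature / Measured by: fluorescence polarization / Benchmarks: high control of 10 µM Aha-Tn7 peptide / Replicates: singlicate testing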
PLCg1 ctr: PLC-gamma1 inhibition, counter-screen for PLC-beta3 hits; shares compounds with PLC-gamma1 inh; purified PLC-gamma1, fluorogenic substrate, fluorescence; inhibition, % at 12.3 µM; actives 3.1% (n = 3,300); in the data active = inhibition above about 9.5%
PLCbeta3 conf: confirmation of human PLC-beta3 inhibitors; shares compounds with PLC-gamma1 inh; purified PLC-beta3, fluorogenic substrate fluorescence; inhibition, % at 12.3 µM; actives 1% (n = 3,300); AID 743261
The depositor's hits bear a star; . = no result shown. Rule as the data show it, unless noted: active = inhibition above about 11%; inactive = the rest.

SMILES | PLC-gamma1 inh | PLCb3 inh | DDE Tn6 FP inh | FID counter | DDE Tn7 FP inh | PLCg1 ctr | PLCbeta3 conf
O=C(C[C@H]1CC[C@H]2[C@@H](COC[C@@H](O)CN2C(=O)c2cnccn2)O1)NCc1ccc(Oc2ccccc2)cc1 | 2 | 11* | -2 | . | 3 | -6 | 0
COc1ccc(OC)c(NC(=O)COC(=O)Cc2ccc(-c3ccccc3)cc2)c1 | 14* | 1 | -12 | -4 | -4 | -8 | -6
COc1cc(/C=N/Nc2nc(Nc3ccccc3)nc(N3CCCCC3)n2)ccc1OCC(=O)O | 12* | 9 | 3 | -11 | -3 | -3 | -3
O=C(c1cccc(NS(=O)(=O)c2ccc(F)c(F)c2)c1)N1CCN(C(c2ccccc2)c2ccccc2)CC1 | -2 | -2 | -8 | -1 | 5 | . | .
COc1ccc(NS(=O)(=O)c2ccc(NC(=S)NC(=O)C(C)C)cc2)cc1 | 11* | 5 | 2 | -4 | -5 | -3 | -2
O=C(NCC(=O)N1CCN(S(=O)(=O)c2ccccc2F)CC1)c1ccc2ccccc2c1 | 0 | -5 | 1 | . | -5 | . | .
O=C(/C=N/O)Nc1ccc(F)cc1 | 9.5* | 6 | -4 | 1 | -5 | -6 | -2
CCn1c(C)nnc1SCC(=O)Nc1ccc2c(c1)OCCO2 | 9.9* | 0 | -4 | -3 | -4 | -9 | 1
Cc1ccc(S(=O)(=O)N2CCCC2C(=O)NC2CCCCC2)cc1 (configuration not stated) | 12* | 9 | -2 | -11 | 9 | -3 | -5
O=C(c1ccc(F)cc1)C1CCN(C(=S)Nc2ccccc2Cl)CC1 | 3 | -8 | -11 | -7 | 3 | . | .
O=C(O)C(Cc1ccccc1)n1cnnn1 (configuration not stated) | 10* | 5 | -8 | -2 | 2 | -5 | -2
COCCN(Cc1ccccc1)C(=S)Nc1ccc(Cl)cc1 | 13* | -6 | -3 | -7 | 2 | -1 | -3
CN(C)N1C(N)=C(C#N)C(c2cccc(Cl)c2)C2=C1CCCC2=O (configuration not stated) | -25 | -35 | 9 | -11 | 6 | . | .
COc1ccc(CC(=O)OC(C)C(=O)c2ccc(C)cc2)cc1 (configuration not stated) | 2 | -6 | -5 | -28 | -3 | . | .
COc1ccc(CCN2CN(S(=O)(=O)c3ccccc3)c3nc4ccccc4nc32)cc1OC | -2 | 0 | 4 | -20 | -2 | . | .
Cc1cccc(NC(=S)N(C)C2(c3ccccc3Cl)CCCCC2=O)c1 (configuration not stated) | 0 | -1 | -1 | -12 | -8 | . | .
Nc1cc(=O)[nH]c(SCc2ccc(Cl)cc2)n1 | 1 | 2 | -2 | -7 | 4 | . | .
O=C(/C=C/c1cccc([N+](=O)[O-])c1)N1CCOCC1 | 4 | 8 | -7 | -1 | -4 | . | .
CC(C)CN(C(=O)COC(=O)c1ccc2ccccc2n1)C1CCS(=O)(=O)C1 (configuration not stated) | 0 | 2 | 8 | -22 | 1 | . | .
CSc1nc(=O)n(CCC#N)nc1SC | 1 | 12* | 8 | . | -10 | 1 | 4
Cc1nn(C)cc1S(=O)(=O)N1CCN(Cc2ccc(F)cc2Cl)CC1 | 1 | 12* | -1 | -2 | -4 | -2 | -2
COc1ccc(C(C)NC(=S)NCc2ccc(F)cc2)cc1OC (configuration not stated) | 17* | -7 | 6 | -9 | 9 | 3 | 3
C/C(CCC(=O)O)=N/Nc1ccc([N+](=O)[O-])cc1[N+](=O)[O-] | 2 | 1 | -5 | 3 | 4 | . | .
CN(Cc1ccccc1)C(=O)CN1C(=O)NC2(CCCCCCC2)C1=O | 13* | 0 | 3 | . | -2 | 1 | 5
N#CC(CCc1ccc([N+](=O)[O-])cc1)(CCc1ccc([N+](=O)[O-])cc1)C(N)=O | -36 | -40 | 2 | . | -8 | . | .
SMILES | PLC-gamma1 inh | PLCb3 inh | DDE Tn6 FP inh | FID counter | DDE Tn7 FP inh | PLCg1 ctr | PLCbeta3 conf
COc1ccc(NS(=O)(=O)c2cccc(NC(=O)c3ccccn3)c2)cc1 | -2 | -8 | 4 | -14 | -3 | . | .
CC(=O)Nc1ccc(NS(=O)(=O)c2cc(Cl)ccc2Cl)cc1 | 9.7* | -4 | -2 | -5 | -3 | -3 | 0
COC(=O)C12OCC34C(CC5C(C)=C(O)C(=O)CC5(C)C3C(O)C1O)OC(=O)C(OC(=O)C=C(C)C)C24 (configuration not stated) | 12* | 7 | 1 | . | -7 | -2 | -6
CSCC[C@H](NC(=O)CCn1nnc2ccccc2c1=O)C(=O)O | 11* | 12* | 3 | 2 | 8 | 6 | 8
Cc1ccc(Cn2cc(CN3CC(N4CCCCC4)CS3(=O)=O)nn2)cc1 (configuration not stated) | 3 | 2 | 8 | . | 10 | . | .
N#Cc1c(NC(=O)Cn2nc(C(F)(F)F)c3c2CCCC3)sc2c1CCC2 | -2 | 3 | 2 | 4 | -5 | . | .
CSc1cnn(CCC#N)c(=O)n1 | 12* | 4 | -7 | . | -3 | -6 | 0
Cc1ccn2c(=O)c(C(=O)NCCCN3CCCC3=O)c(O)nc2c1 | -96 | -143 | -7 | -9 | -4 | . | .
CCC(=O)N1CCc2cc(S(=O)(=O)CCC(=O)NCCc3ccc(S(N)(=O)=O)cc3)ccc21 | 10* | -2 | 0 | -11 | -2 | -1 | -2
Cc1ccc(NC(=O)CSc2ccccc2)cc1S(=O)(=O)N1CCOCC1 | 12* | -2 | 7 | . | -2 | -32 | -3
COc1ccc([C@H]2C[C@H](O)C[C@@H](CCn3cc(-c4ccccc4)nn3)O2)cc1 | -1 | -1 | -1 | . | -4 | . | .
Fc1cc(Br)ccc1NC(=S)NCCc1ccccc1 | 0 | 1 | -6 | -3 | 6 | . | .
Cc1ccc(S(=O)(=O)NC(C)(C)CSc2nncn2N)cc1 | 11* | 3 | -3 | -4 | 1 | 0 | 2
COc1cccc(NC(=O)c2ccc(NCCCN3CCC(C)CC3)c([N+](=O)[O-])c2)c1 | 1 | -1 | 1 | 26 | 3 | . | .
COc1cccc(-c2noc(C(C)n3nc(C)c([N+](=O)[O-])c3C)n2)c1 (configuration not stated) | 11* | 8 | 0 | -6 | 3 | -6 | -3
O=C(Nc1nnc([C@@H]2C[C@H](O)[C@@H](CO)O2)s1)NC(c1ccccc1)c1ccccc1 | 2 | -2 | -3 | . | 2 | . | .
c1ccc(Nc2nc(NCC3CCCO3)c3ccccc3n2)cc1 (configuration not stated) | -9 | -17 | -2 | 22 | -5 | . | .
S=C(SSC(=S)N1CCOCC1)N1CCOCC1 | 1 | 3 | -4 | . | -8 | . | .
COC(=O)C(C(=O)OC)[C@H]1C=C[C@@H](C(=O)NS(=O)(=O)c2ccc(C)cc2)N(C(C)=O)C1 | 81* | 0 | 7 | . | -7 | 76* | -4
CC(=O)NCCNC(=O)C1Cc2c(-c3cccc(NC(C)=O)c3)ccnc2O1 (configuration not stated) | 3 | 4 | 0 | . | -10 | . | .
COc1ccc(Cl)cc1C(=O)C1CCCN(Cc2cnc(N3CCOCC3)s2)C1 (configuration not stated) | -4 | -3 | -8 | 4 | -2 | . | .

Compound activity: PubChem, The Scripps Research Institute Molecular Screening Center
